According to ChEMBL document CHEMBL2046366, “Design, synthesis and biological evaluation of novel imidazopyridines as potential antidiabetic GSK3β inhibitors” (Bioorg Med Chem Lett, 2012):

Columns and labels:
[1] = Metabolic stability in mouse liver microsome after 45 mins by mass spectroscopy; assay type: ADME; settings: liver microsomes, read-out: Stability
In short: (§1)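 Compound incubated with human or mouse liver microsomes at 37 °C for 45 min. Percent compound remaining was measured by mass spectrometry.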

[2] = Metabolic stability in human liver microsome after 45 mins by mass spectroscopy; assay type: ADME; settings: liver microsomes, read-out: Stability; in short: as §1
[3] = AUC in ICR mouse at 27.3 mg/kg, po; assay type: ADME, organism-based; design: dose 27.3 mg/kg, route oral; settings: plasma
In short: (§2)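 Single oral dose of 27.3 mg kg^-1, given as HCl salt formulation, to male ICR mice (n = 2). AUC, Cmax and Tmax were derived from plasma concentration–time data.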

[4] = Cmax in ICR mouse at 27.3 mg/kg, po; assay type: ADME, organism-based; design: dose 27.3 mg/kg, route oral; settings: in vivo; in short: as §2
[5] = Tmax in ICR mouse at 27.3 mg/kg, po; assay type: ADME, organism-based; design: dose 27.3 mg/kg, route oral; settings: in vivo; in short: as §2

SMILES | remaining at 0.75 h [1] [%] | remaining at 0.75 h [2] [%] | AUC [3] [ng·h/mL] | Cmax [4] [ng/mL] | Tmax [5] [h]
CS(=O)(=O)Nc1ccc(CCNC(=O)c2ccnc3[nH]c(-c4ccc(F)cc4)nc23)cc1 | 0.8 | 13 |  |  | 
Cc1ccncc1NC(=O)c1ccnc2[nH]c(N3CCC(c4ccccc4)C3)nc12.Cl (centres undefined) |  |  | 39 |  | 
O=C(NCCc1cccnc1Cl)c1ccnc2[nH]c(-c3ccoc3)nc12 | 1.5 | 26.5 |  |  | 
CS(=O)(=O)Nc1ccc(CCNC(=O)c2ccnc3[nH]c(-c4cccs4)nc23)cc1 | 2.2 | 36.8 |  |  | 
Cc1ccncc1NC(=O)c1ccnc2[nH]c(N3CCC(c4ccccc4)C3)nc12 (centres undefined) | 28.9 | 36.5 |  |  | 
CS(=O)(=O)Nc1ccc(CCNC(=O)c2ccnc3[nH]c(-c4ccoc4)nc23)cc1 | 5.2 | 47 |  |  | 
CN(C)S(=O)(=O)Nc1ccc(CCNC(=O)c2ccnc3[nH]c(-c4ccsc4)nc23)cc1 | 1.6 | 13.3 |  |  | 
Cc1ccc(NC(=O)c2ccnc3[nH]c(-c4ccc(F)cc4)nc23)cn1.Cl |  |  | 2400 | 843 | 3
O=C(NCCCc1ccc(Cl)nc1)c1ccnc2[nH]c(-c3ccc(F)cc3)nc12 | 4.2 | 25.7 |  |  | 
CN(C)S(=O)(=O)Nc1ccc(CCNC(=O)c2ccnc3[nH]c(-c4ccc(F)cc4)nc23)cc1 | 1 | 7.4 |  |  | 
O=C(NCCc1cccc(O)c1)c1ccnc2[nH]c(-c3ccc(F)cc3)nc12 | 11.1 | 12.1 |  |  | 
O=C(NCCc1ccc(F)nc1)c1ccnc2nc(-c3ccc(F)cc3)[nH]c12 | 2.9 | 9.4 |  |  | 
CS(=O)(=O)Nc1ccc(CCNC(=O)c2ccnc3[nH]c(-c4ccc(Cl)cc4)nc23)cc1 | 70.2 | 86.6 |  |  | 

Other lines, results leading:

remaining at 0.75 h [1] [%] | remaining at 0.75 h [2] [%] | AUC [3] [ng·h/mL] | Cmax [4] [ng/mL] | Tmax [5] [h] | SMILES
 |  | 545 | 228 | 1 | COc1ccncc1NC(=O)c1ccnc2[nH]c(-c3ccc(F)cc3)nc12.Cl
6.6 | 4 |  |  |  | COc1cccc(-c2nc3c(C(=O)Nc4cnccc4C)ccnc3[nH]2)c1
6.3 | 6.5 |  |  |  | CCOc1ccncc1NC(=O)c1ccnc2[nH]c(-c3cccnc3)nc12
 |  | 645 | 496 | 0.5 | COc1ccc(-c2nc3c(C(=O)Nc4cnccc4C)ccnc3[nH]2)cc1.Cl
46.7 | 36.5 |  |  |  | COc1ccncc1NC(=O)c1ccnc2[nH]c(-c3cccc(Cl)c3)nc12
87 | 71 |  |  |  | COc1ccncc1NC(=O)c1ccnc2[nH]c(-c3ccc(F)cc3)nc12
56.8 | 51.4 |  |  |  | COc1ccc(-c2nc3c(C(=O)Nc4cnccc4C)ccnc3[nH]2)cc1
47.4 | 33.3 |  |  |  | Cc1ccc(NC(=O)c2ccnc3[nH]c(-c4ccc(F)cc4)nc23)cn1
36 | 38 |  |  |  | CCOc1ccncc1NC(=O)c1ccnc2[nH]c(-c3ccc(F)cc3)nc12
27 | 96 |  |  |  | COc1ccncc1NC(=O)c1ccnc2nc(-c3ccncc3)[nH]c12
 |  | 27 |  |  | COc1ccncc1NC(=O)c1ccnc2[nH]c(-c3cccc(Cl)c3)nc12.Cl
6.4 | 23.8 |  |  |  | CCOc1ccncc1NC(=O)c1ccnc2[nH]c(-c3cccc(OC)c3)nc12
70 |  |  |  |  | O=C(Nc1cccnc1)c1ccnc2[nH]c(-c3ccc(F)cc3)nc12
0 | 0 |  |  |  | CCN(CC)c1ccc(-c2nc3c(C(=O)Nc4cnccc4C)ccnc3[nH]2)cc1
